Results reported in ChEMBL document CHEMBL1795285, “Facile fabrication of promising protein tyrosine phosphatase (PTP) inhibitor entities based on 'clicked' serine/threonine-monosaccharide hybrids” (Bioorg Med Chem, 2011).
Active and inactive are the calls of the source. No cut-off for these calls is given here.

Experiments:
[1] = target: Receptor-type tyrosine-protein phosphatase F (Homo sapiens, UniProt P10586); assay: Inhibition of human LAR
A549 = assay: Cytotoxicity against human A549 cells after 72 hrs by MTT assay; type: functional, cell-based; settings: A549, 72 h
Procedure, shortened: (§1)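 Cells seeded at 2000/well and held 24 h at 37 °C, 5% CO2 before treatment. After a 3 h MTT incubation, medium was replaced by DMSO. Absorbance read at 550 nm against a 690 nm reference, with OD taken as proportional to viable cell number.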

HeLa = assay: Cytotoxicity against human HeLa cells after 72 hrs by MTT assay; type: functional, cell-based; procedure, shortened: as §1
[2] = target: T1, M-phase inducer phosphatase 2 (Homo sapiens, UniProt P30305); assay: Inhibition of human Cdc25B
T1 sequence (P30305 whole entry): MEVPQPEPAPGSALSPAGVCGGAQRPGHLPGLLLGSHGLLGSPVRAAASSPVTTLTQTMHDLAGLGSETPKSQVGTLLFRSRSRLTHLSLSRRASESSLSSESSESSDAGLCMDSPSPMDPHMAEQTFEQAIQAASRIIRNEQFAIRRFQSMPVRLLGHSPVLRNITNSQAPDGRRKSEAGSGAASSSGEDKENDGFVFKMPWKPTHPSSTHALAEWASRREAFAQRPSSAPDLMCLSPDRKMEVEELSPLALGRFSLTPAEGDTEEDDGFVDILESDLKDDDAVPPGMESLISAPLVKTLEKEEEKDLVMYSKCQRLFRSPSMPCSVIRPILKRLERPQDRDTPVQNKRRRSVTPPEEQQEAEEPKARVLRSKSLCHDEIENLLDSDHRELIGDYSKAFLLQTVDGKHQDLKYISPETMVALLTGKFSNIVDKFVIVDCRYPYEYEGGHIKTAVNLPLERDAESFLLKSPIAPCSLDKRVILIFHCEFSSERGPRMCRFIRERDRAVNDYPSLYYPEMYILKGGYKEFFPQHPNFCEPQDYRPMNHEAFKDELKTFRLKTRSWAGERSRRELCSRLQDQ

[3] = target: T2, M-phase inducer phosphatase 1 (Homo sapiens, UniProt P30304); assay: Inhibition of human CDC25A
T2 sequence (P30304 whole entry): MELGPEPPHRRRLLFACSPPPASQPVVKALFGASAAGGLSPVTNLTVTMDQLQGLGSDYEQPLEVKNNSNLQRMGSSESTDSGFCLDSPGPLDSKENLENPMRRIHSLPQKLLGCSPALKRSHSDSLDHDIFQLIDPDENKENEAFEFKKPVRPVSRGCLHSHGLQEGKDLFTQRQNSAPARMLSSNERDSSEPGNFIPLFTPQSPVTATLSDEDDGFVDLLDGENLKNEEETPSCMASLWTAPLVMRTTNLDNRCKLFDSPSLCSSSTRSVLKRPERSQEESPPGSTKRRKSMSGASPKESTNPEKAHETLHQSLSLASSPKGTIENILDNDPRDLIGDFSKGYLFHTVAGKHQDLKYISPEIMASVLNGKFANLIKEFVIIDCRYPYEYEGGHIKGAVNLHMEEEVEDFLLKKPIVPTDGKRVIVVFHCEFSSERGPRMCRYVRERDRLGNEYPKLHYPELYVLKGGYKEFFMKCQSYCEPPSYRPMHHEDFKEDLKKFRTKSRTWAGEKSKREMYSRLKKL

[4] = target: T3, Tyrosine-protein phosphatase non-receptor type 2 (Homo sapiens, UniProt P17706); assay: Inhibition of TCPTP
T3 sequence (P17706 whole entry): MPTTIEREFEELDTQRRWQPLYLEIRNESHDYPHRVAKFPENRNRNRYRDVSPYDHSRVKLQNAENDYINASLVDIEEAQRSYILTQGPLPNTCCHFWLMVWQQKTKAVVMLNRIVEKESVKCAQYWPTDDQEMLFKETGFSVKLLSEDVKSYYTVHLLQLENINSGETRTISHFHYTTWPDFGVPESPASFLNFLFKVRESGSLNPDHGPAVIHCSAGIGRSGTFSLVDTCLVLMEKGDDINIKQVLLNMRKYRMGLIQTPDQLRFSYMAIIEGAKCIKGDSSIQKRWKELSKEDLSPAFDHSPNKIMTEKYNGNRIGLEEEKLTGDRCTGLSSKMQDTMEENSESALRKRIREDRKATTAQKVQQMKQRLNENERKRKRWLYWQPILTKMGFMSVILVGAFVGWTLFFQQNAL

[5] = target: T4, Tyrosine-protein phosphatase non-receptor type 11 (Homo sapiens, UniProt Q06124); assay: Inhibition of SHP2
T4 sequence (Q06124 whole entry): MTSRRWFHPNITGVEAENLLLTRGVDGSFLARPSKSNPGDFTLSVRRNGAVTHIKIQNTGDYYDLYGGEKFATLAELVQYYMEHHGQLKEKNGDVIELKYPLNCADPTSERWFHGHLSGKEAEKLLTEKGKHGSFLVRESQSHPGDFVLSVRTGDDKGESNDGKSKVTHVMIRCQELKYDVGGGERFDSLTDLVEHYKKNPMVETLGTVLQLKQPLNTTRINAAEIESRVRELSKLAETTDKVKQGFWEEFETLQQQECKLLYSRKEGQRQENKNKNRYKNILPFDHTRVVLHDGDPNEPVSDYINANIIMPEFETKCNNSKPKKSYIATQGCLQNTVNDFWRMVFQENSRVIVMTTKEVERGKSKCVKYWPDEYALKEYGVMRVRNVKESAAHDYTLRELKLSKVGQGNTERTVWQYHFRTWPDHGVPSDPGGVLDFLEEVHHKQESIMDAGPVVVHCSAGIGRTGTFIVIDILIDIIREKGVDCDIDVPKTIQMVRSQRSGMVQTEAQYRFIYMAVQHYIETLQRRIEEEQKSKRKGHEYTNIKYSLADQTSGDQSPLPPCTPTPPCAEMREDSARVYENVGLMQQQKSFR

[6] = target: T5, Tyrosine-protein phosphatase non-receptor type 1 (Homo sapiens, UniProt P18031); assay: Inhibition of human recombinant […] catalytic domain using pNPP substrate
T5 sequence (P18031 whole entry): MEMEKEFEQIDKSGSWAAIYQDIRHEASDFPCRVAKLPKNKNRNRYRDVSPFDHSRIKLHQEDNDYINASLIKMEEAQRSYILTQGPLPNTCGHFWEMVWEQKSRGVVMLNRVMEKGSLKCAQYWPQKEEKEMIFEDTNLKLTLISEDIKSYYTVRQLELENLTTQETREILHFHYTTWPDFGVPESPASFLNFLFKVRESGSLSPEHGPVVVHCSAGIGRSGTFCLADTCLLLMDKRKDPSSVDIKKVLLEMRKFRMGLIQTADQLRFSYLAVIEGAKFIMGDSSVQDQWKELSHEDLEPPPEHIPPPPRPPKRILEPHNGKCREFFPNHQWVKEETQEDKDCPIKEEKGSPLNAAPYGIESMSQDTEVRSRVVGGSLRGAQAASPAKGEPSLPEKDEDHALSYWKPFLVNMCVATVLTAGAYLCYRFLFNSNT
Procedure, shortened: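 Recombinant human PTP1B catalytic domain (30 nM) with 2 mM pNPP in 50 mM MOPS, pH 6.5, at 30 °C. Inhibitor diluted around the estimated IC50. Initial rate taken from the early linear part of the 405 nm trace over 2 min. IC50 from nonlinear fit of % inhibition vs [I] with a Hill-coefficient equation. Means of three experiments.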

[7] = target: Tyrosine-protein phosphatase non-receptor type 6 (Homo sapiens, UniProt P29350); assay: Inhibition of SHP1
Tyrosine-protein phosphatase non-receptor type 6, sequence (P29350 whole entry): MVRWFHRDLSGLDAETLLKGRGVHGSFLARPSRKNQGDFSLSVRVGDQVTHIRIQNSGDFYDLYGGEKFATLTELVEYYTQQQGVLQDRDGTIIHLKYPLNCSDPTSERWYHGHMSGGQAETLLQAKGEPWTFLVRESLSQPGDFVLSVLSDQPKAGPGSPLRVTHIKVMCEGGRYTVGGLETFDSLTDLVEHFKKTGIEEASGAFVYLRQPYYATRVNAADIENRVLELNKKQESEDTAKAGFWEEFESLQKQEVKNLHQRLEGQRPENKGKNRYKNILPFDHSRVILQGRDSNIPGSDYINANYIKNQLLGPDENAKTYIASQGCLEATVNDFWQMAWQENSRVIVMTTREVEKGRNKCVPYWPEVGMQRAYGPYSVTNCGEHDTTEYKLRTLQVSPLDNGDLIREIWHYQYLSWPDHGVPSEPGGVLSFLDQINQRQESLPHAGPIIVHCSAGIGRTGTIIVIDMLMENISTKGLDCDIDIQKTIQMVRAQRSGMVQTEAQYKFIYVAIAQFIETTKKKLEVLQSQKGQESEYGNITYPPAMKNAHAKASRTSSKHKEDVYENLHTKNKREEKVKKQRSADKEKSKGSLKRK

HCT-116 = assay: Cytotoxicity against human HCT116 cells after 72 hrs by MTT assay; type: functional, cell-based; settings: HCT-116, 72 h; procedure, shortened: as §1
[8] = target: T6, M-phase inducer phosphatase 2 (Homo sapiens) (UniProt P30305); assay: Mixed type inhibition of human Cdc25B using pNPP substrate at 30 degC and pH 6.5 by Eadie-Hofstee plot
T6 sequence (whole entry): T1 sequence (P30305 whole entry)

[9] = target: T5, Tyrosine-protein phosphatase non-receptor type 1; assay: Competitive inhibition of human recombinant […] catalytic domain using pNPP substrate at 30 degC and pH 6.5 by Eadie-Hofstee plot
Procedure, shortened: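 For the inhibition-mode study, 30 nM PTP1B was run in 50 mM MOPS, pH 6.5, at 30 °C. pNPP was varied in twofold dilutions up to 80 mM, at several inhibitor concentrations. pNP release was read at 405 nm.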

Receptor-type tyrosine-protein phosphatase F, sequence (P10586 whole entry): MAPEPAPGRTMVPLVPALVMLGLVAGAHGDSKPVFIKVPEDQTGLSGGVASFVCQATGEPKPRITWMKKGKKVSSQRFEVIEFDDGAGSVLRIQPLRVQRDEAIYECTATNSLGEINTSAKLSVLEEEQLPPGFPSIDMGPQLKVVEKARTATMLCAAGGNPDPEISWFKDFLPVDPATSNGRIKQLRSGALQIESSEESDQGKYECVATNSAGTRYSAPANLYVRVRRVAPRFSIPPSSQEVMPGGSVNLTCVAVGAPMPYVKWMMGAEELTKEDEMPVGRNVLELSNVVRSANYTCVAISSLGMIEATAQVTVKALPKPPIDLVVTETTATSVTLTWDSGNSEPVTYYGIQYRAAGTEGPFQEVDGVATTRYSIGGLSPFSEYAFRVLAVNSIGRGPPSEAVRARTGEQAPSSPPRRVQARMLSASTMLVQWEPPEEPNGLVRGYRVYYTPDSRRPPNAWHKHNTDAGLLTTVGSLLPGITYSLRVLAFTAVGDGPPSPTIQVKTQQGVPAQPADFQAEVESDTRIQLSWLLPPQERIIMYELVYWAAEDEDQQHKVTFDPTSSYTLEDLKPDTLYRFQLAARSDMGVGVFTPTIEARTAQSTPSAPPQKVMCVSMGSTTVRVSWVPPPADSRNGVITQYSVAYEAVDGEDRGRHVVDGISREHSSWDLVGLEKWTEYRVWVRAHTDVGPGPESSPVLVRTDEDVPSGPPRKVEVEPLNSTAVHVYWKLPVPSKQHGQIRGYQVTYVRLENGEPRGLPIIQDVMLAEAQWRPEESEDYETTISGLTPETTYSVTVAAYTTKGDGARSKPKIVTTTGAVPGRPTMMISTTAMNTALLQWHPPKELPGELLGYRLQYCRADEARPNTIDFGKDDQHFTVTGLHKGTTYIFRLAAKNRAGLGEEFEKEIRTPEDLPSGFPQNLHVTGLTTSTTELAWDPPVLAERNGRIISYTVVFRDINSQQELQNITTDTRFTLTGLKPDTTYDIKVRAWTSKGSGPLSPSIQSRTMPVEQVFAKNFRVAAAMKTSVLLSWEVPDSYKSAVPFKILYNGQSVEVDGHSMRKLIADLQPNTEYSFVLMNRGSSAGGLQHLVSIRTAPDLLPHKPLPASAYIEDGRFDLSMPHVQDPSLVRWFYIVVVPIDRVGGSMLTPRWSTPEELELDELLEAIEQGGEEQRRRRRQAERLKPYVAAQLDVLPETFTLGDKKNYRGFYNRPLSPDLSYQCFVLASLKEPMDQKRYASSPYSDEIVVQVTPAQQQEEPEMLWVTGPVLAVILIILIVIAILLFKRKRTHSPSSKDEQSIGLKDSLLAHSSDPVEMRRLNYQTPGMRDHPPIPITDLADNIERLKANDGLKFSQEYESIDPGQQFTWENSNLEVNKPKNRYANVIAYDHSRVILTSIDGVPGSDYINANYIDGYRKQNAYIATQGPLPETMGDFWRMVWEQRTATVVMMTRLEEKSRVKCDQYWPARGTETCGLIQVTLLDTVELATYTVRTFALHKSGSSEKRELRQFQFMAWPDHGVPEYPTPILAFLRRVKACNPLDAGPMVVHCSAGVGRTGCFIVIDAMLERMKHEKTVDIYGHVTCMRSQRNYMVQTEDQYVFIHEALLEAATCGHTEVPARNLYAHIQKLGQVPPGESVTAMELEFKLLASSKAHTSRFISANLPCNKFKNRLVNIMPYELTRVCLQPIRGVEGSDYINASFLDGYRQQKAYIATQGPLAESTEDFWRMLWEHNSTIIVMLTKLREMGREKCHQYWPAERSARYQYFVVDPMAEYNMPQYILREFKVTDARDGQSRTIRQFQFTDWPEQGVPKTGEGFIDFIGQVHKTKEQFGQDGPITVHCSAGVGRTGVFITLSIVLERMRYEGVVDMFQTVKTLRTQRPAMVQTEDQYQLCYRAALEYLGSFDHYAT

| IC50 [1] [µM] | IC50 [2] [µM] | IC50 [3] [µM] | IC50 [4] [µM] | IC50 [5] [µM] | IC50 [6] [µM] | IC50 [7] [µM] | inhibition [8] | Ki [9] [µM] | SMILES | IC50 (A549) [µM] | IC50 (HeLa) [µM] | IC50 (HCT-116) [µM] |
| --- | --- | --- | --- | --- | --- | --- | --- | --- | --- | --- | --- | --- |
| > 120 | 27.1 | 119 | 80.7 | > 120 | 22.3 | > 120 | – | – | CO[C@H]1O[C@H](Cn2cc(CO[C@@H](C)[C@H](NC(=O)OC(C)(C)C)C(=O)O)nn2)[C@@H](OCc2ccccc2)[C@H](OCc2ccccc2)[C@H]1OCc1ccccc1 | 62.8 | 69.5 | 33.5 |
| > 120 | 11.6 | 53 | 38.6 | > 120 | 7.1 | > 120 | – | – | C[C@H](OCc1cn([C@@H]2O[C@H](COCc3ccccc3)[C@@H](OCc3ccccc3)[C@H](OCc3ccccc3)[C@H]2OCc2ccccc2)nn1)[C@H](NC(=O)OC(C)(C)C)C(=O)O | 25.3 | 31.5 | 12 |
| > 120 | 8.2 | 26.8 | 89.2 | > 120 | 18.5 | > 120 | – | – | CO[C@H]1O[C@H](Cn2cc(COC[C@H](NC(=O)OC(C)(C)C)C(=O)O)nn2)[C@@H](OCc2ccccc2)[C@H](OCc2ccccc2)[C@@H]1OCc1ccccc1 | 97.3 | 54.2 | 32.3 |
| > 120 | 6.2 | 24.3 | 12.5 | 47.6 | 5.9 | 40.4 | Active | 3.9 | CC(C)(C)OC(=O)N[C@@H](COCc1cn([C@@H]2O[C@H](COCc3ccccc3)[C@@H](OCc3ccccc3)[C@H](OCc3ccccc3)[C@H]2OCc2ccccc2)nn1)C(=O)O | 35.2 | 25.3 | 12.8 |

The next lines start with the compound.

| SMILES | IC50 [1] [µM] | IC50 [2] [µM] | IC50 [3] [µM] | IC50 [4] [µM] | IC50 [5] [µM] | IC50 [6] [µM] | IC50 [7] [µM] | inhibition [8] | Ki [9] [µM] | IC50 (A549) [µM] | IC50 (HeLa) [µM] | IC50 (HCT-116) [µM] |
| --- | --- | --- | --- | --- | --- | --- | --- | --- | --- | --- | --- | --- |
| CO[C@H]1O[C@H](Cn2cc(COC[C@H](NC(=O)OC(C)(C)C)C(=O)O)nn2)[C@@H](OCc2ccccc2)[C@H](OCc2ccccc2)[C@H]1OCc1ccccc1 | > 120 | 67.5 | > 120 | > 120 | > 120 | 67.8 | > 120 | – | – | 120 | 75.4 | 46.3 |
| CO[C@H]1O[C@H](Cn2cc(COC[C@H](NC(=O)OC(C)(C)C)C(=O)O)nn2)[C@H](OCc2ccccc2)[C@H](OCc2ccccc2)[C@H]1OCc1ccccc1 | > 120 | 20.6 | > 120 | 54.9 | > 120 | 20.9 | > 120 | – | – | > 120 | > 120 | > 120 |
| CO[C@H]1O[C@H](Cn2cc(CO[C@@H](C)[C@H](NC(=O)OC(C)(C)C)C(=O)O)nn2)[C@H](OCc2ccccc2)[C@H](OCc2ccccc2)[C@H]1OCc1ccccc1 | > 120 | 31.1 | > 120 | > 120 | > 120 | 15.3 | > 120 | – | – | 108 | 56.4 | 36.6 |
| CO[C@H]1O[C@H](Cn2cc(CO[C@@H](C)[C@H](NC(=O)OC(C)(C)C)C(=O)O)nn2)[C@@H](OCc2ccccc2)[C@H](OCc2ccccc2)[C@@H]1OCc1ccccc1 | > 120 | 12.2 | 51.6 | 105 | > 120 | 26 | > 120 | – | – | 57.2 | 53.7 | 32.2 |
| CC(C)(C)OC(=O)N[C@@H](COCc1cn([C@@H]2O[C@H](CO)[C@@H](O)[C@H](O)[C@H]2O)nn1)C(=O)O | > 120 | > 120 | – | – | > 120 | > 120 | > 120 | – | – | – | – | – |
